Activity calls are given as the source filed them. The calls are words filed in the database; no cut-off is given here.

These results are taken from ChEMBL document CHEMBL4190396, “Discovery of Novel Small-Molecule Inhibitors of NF-κB Signaling with Antiinflammatory and Anticancer Properties” (J Med Chem, 2018).

The target in data set [1] is MAP kinase p38 (Mus musculus) (UniProt P47811+O08911+Q9WUI1+Q9Z1B7). Briefly: Inhibition of LPS-induced p38 MAPK phosphorylation in mouse RAW264.7 cells at 1 to 10 uM preincubated for 1 hr followed by LPS stimulation for 15 to 30 mins by Western blot method. In kind it is cell-based. Summed up: (§1)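 RAW 264.7 cells, 3×10^6 per dish overnight, pretreated 1 h with 1, 5 or 10 µM, then LPS 100 ng/mL for 15 or 30 min; nuclear/cytoplasmic lysates (20–30 µg) run on 10% SDS-PAGE, immunoblotted for phospho/total proteins, GAPDH loading control, ECL, densitometry; three independent experiments.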

Data set [2] concerns HeLa. Kind of data set: Cell cycle arrest in human HeLa cells assessed as accumulation at G0/G1 phase after 24 hrs by propidium iodide staining based flow cytometry. It counts as functional. Summed up: (§2)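 HeLa cells, 3×10^5/well, attached overnight, switched to serum-free medium for synchronisation, then DMSO or 5, 10, 20 µM for 24 h; cells fixed, PI-stained, G0/G1, S and G2/M fractions by flow cytometry; n = 3, mean ± SD.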

Data set [3] deals with Toll-like receptor 9 (Homo sapiens) (UniProt Q9NR96). Kind of data set: Antagonist activity at human TLR9 expressed in HEK293 cells assessed as decrease in CpG-ODN2006-induced NF-kappaB activation-mediated SEAP production at 10^-9 to 10^-5 M after 24 hrs by Quanti-blue-based assay. It counts as cell-based. Summed up:
(§3)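 HEK293 cells stably carrying a human TLR plus an NF-κB-driven SEAP reporter, seeded 5×10^4/well for 24 h at 37 °C, then stimulated: Pam3CSK4 100 µg/mL (TLR1/2), Pam2CSK4 100 µg/mL, poly I:C 5 µg/mL (TLR3), LPS 20 ng/mL (TLR4), flagellin 100 ng/mL (TLR5), R848 1 µg/mL (TLR7, TLR8), CpG-ODN2006 1 µg/mL (TLR9). After 24 h with compound, supernatant mixed with QUANTI-Blue, 1 h 37 °C, OD 620 nm.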

Data set [4] has as its system RAW264.7. Briefly: Inhibition of LPS-induced ERK phosphorylation in mouse RAW264.7 cells at 1 to 10 uM preincubated for 1 hr followed by LPS stimulation for 15 to 30 mins by Western blot method. It counts as cell-based. The method, boiled down: as §1
In data set [5] the test system is HeLa. Briefly: Cell cycle arrest in human HeLa cells assessed as accumulation at S phase at 20 uM after 24 hrs by propidium iodide staining based flow cytometry (reference value: 34.9%). In kind it is functional. Summed up: as §2
Data set [6] addresses Tyrosine-protein kinase SYK (Homo sapiens) (UniProt P43405). Briefly: Inhibition of wild-type human partial length SYK (D354 to N635 residues) expressed in bacterial expression system assessed as residual activity at 10 uM by Kinomescan method.
In data set [7] the test system is RAW264.7. Kind of data set: Inhibition of LPS-induced PI3K phosphorylation in mouse RAW264.7 cells at 1 to 10 uM preincubated for 1 hr followed by LPS stimulation for 15 to 30 mins by Western blot method. In kind it is cell-based. The method, boiled down: as §1
The test system of another data set is HMEC. Kind of data set: Cytotoxicity against HMEC up to 40 uM after 24 to 48 hrs by WST1 assay. The note with it: human. In kind it is cell-based.
Data set [8] relates to RAW264.7. Briefly: Inhibition of LPS-induced PI3K-mediated AKT phosphorylation in mouse RAW264.7 cells at 1 to 10 uM preincubated for 1 hr followed by LPS stimulation for 15 to 30 mins by Western blot method. It counts as cell-based. The method, boiled down:
as §1

The nature of data set [9]: Inhibition of LPS-induced NFkappaB activation in mouse RAW264.7 cells assessed as reduction in nitric oxide production after 18 hrs by DAN assay. It counts as cell-based. The note with it: RAW264.7, 18 h. The method, boiled down: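 RAW 264.7 cells at 2×10^5 cells/mL, 24 h, medium refreshed, then LPS 100 ng/mL with or without graded compound for 18 h; nitrite in medium reacted with 2,3-diaminonaphthalene (0.05 mg/mL in 0.62 M HCl), 15 min in dark, as NO readout. n = 3, mean ± SD.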

Data set [10] relates to HeLa. Kind of data set: Growth inhibition of human HeLa cells after 48 hrs by WST1 assay. It counts as functional.
Data set [11] concerns the target Toll-like receptor 3 (Homo sapiens) (UniProt O15455). Kind of data set: Antagonist activity at human TLR3 expressed in HEK293 cells assessed as decrease in poly I:C-induced NF-kappaB activation-mediated SEAP production at 10^-9 to 10^-5 M after 24 hrs by Quanti-blue-based assay. It counts as cell-based. The method, boiled down:
as §3

Data set [12] deals with Toll-like receptor 4 (Homo sapiens) (UniProt O00206). Kind of data set: Antagonist activity at human TLR4 expressed in HEK293 cells assessed as decrease in LPS-induced NF-kappaB activation-mediated SEAP production at 10^-9 to 10^-5 M after 24 hrs by Quanti-blue-based assay. It counts as cell-based. The method, boiled down:
as §3

The target in data set [13] is Tumor necrosis factor receptor superfamily member 1A (Homo sapiens, UniProt P19438). Kind of data set: Inhibition of TNFR in TLR null HEK-blue cells assessed as decrease in TNFalpha-stimulated NF-kappaB activation-mediated SEAP production after 24 hrs by Quanti-blue-based assay. It counts as cell-based.
Sequence of Tumor necrosis factor receptor superfamily member 1A (P19438 whole entry): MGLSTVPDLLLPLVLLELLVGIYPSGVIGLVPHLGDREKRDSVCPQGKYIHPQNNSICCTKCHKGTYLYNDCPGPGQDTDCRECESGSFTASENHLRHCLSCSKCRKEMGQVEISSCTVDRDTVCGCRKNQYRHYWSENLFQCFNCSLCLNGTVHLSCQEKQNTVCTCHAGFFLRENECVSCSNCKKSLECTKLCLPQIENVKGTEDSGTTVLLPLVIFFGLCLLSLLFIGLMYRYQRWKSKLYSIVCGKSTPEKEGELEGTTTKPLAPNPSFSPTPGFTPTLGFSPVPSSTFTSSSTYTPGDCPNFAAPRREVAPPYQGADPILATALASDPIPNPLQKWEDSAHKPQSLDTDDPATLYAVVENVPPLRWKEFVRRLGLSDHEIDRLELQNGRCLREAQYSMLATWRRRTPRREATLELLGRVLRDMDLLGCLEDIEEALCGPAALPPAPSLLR
The nature of data set [14]: Inhibition of IFN-gamma-induced NFkappaB activation in mouse RAW264.7 cells assessed as reduction in nitric oxide production after 18 hrs by DAN assay. In kind it is cell-based. Particulars: RAW264.7, 18 h. Summed up: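 Mouse RAW 264.7 macrophages stimulated with IFN-γ alongside compound; NF-κB-mediated NO output measured by the 2,3-diaminonaphthalene (DAN) nitrite assay.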

In another data set the target is TLR2/TLR6 (Homo sapiens) (UniProt O60603+Q9Y2C9). Kind of data set: Antagonist activity at human TLR2/6 expressed in HEK293 cells assessed as decrease in Pam2CSK4-induced NF-kappaB activation-mediated SEAP production at 10^-9 to 10^-5 M after 24 hrs by Quanti-blue-based assay. In kind it is cell-based. The method, boiled down:
as §3

For data set [15], the system named is HeLa. Briefly: Cell cycle arrest in human HeLa cells assessed as accumulation at G0/G1 phase at 5 uM after 24 hrs by propidium iodide staining based flow cytometry (reference value: 49.4%). It counts as functional. The method, boiled down:
as §2

The target of data set [16] is T1, Protein kinase C (PKC) (Homo sapiens) (UniProt O94806+P41743+P17252+P05129+Q05655+P05771+Q05513+Q02156+P24723+Q15139+Q04759). Briefly: (§4) Inhibition of PKC in TLR null HEK-blue cells assessed as inhibition of PMA-induced NF-kappaB activation-mediated SEAP production after 24 hrs by Quanti-blue-based assay. It counts as cell-based.
Data set [17] deals with Protein kinase C (PKC). The description is as §4. It counts as cell-based, Homo sapiens.
The target in data set [18] is T1, Protein kinase C (PKC) (Homo sapiens). Briefly: (§5) Inhibition of PKC in HEK-blue cells expressing human TLR7 assessed as inhibition of PMA-induced NF-kappaB activation-mediated SEAP production after 24 hrs by Quanti-blue-based assay. It counts as cell-based.
The target of data set [19] is Protein kinase C (PKC). Described as §5. In kind it is cell-based.
The test system of data set [20] is HeLa. Briefly: Cell cycle arrest in human HeLa cells assessed as accumulation at G0/G1 phase at 10 uM after 24 hrs by propidium iodide staining based flow cytometry (reference value: 49.4%). In kind it is functional. Summed up:
as §2

Data set [21] deals with HeLa. Briefly: Cell cycle arrest in human HeLa cells assessed as accumulation at G2/M phase at 5 uM after 24 hrs by propidium iodide staining based flow cytometry (reference value: 15.7%). In kind it is functional. Summed up:
as §2

The test system of data set [22] is HeLa. Kind of data set: Cell cycle arrest in human HeLa cells assessed as accumulation at G0/G1 phase at 20 uM after 24 hrs by propidium iodide staining based flow cytometry (reference value: 49.4%). It counts as functional. The method, boiled down: as §2

Sequence of Toll-like receptor 9 (Homo sapiens) (Q9NR96 whole entry): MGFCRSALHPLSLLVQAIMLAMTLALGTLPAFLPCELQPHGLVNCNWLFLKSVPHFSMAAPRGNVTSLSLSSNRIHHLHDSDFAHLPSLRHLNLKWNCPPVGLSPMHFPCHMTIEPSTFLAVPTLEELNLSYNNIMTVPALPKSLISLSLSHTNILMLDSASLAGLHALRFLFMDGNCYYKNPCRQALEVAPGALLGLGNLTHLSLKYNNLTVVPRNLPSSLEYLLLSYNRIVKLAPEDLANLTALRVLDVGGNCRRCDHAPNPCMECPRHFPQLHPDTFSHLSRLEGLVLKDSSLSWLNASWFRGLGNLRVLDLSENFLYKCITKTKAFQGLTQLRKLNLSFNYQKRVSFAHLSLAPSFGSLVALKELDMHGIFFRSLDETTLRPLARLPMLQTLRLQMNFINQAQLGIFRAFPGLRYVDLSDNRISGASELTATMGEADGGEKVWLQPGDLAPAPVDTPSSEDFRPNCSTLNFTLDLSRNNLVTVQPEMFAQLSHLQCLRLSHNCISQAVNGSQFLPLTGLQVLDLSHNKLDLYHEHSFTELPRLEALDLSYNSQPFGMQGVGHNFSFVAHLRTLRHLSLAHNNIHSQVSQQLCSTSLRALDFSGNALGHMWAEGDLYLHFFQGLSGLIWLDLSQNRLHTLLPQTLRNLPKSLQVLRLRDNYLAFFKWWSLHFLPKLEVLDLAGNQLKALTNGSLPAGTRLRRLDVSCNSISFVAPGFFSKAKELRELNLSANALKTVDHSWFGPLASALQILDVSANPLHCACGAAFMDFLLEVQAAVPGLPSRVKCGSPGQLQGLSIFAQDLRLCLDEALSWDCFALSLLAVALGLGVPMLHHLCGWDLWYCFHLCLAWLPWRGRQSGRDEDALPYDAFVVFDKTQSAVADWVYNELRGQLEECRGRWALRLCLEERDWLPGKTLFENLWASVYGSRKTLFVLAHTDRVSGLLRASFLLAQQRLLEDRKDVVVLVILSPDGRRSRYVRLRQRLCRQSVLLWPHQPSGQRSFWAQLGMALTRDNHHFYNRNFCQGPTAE
Sequence of Toll-like receptor 4 (Homo sapiens) (O00206 whole entry): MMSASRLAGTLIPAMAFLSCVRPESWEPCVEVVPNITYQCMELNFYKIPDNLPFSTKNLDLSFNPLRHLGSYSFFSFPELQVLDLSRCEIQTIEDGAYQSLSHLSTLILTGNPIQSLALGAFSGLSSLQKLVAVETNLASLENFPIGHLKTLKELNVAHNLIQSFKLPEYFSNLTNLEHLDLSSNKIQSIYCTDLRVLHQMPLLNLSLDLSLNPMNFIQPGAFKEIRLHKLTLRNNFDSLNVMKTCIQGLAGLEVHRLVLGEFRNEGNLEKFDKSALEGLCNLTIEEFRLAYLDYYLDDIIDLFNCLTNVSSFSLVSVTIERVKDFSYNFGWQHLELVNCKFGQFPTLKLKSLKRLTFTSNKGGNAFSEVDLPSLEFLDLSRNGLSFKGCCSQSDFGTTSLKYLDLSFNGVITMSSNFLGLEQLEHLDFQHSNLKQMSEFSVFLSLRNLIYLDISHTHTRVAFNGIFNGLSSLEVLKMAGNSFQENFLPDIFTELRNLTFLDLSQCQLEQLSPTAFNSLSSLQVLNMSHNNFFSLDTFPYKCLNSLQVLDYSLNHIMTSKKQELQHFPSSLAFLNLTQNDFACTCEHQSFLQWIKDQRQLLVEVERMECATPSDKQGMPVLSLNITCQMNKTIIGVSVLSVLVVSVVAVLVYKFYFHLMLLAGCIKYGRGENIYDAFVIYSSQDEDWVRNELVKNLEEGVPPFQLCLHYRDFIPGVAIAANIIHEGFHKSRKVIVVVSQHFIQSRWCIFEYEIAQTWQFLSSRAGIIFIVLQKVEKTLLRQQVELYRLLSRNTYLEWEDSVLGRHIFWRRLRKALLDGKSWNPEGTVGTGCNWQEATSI
Sequence of Toll-like receptor 3 (Homo sapiens) (O15455 whole entry): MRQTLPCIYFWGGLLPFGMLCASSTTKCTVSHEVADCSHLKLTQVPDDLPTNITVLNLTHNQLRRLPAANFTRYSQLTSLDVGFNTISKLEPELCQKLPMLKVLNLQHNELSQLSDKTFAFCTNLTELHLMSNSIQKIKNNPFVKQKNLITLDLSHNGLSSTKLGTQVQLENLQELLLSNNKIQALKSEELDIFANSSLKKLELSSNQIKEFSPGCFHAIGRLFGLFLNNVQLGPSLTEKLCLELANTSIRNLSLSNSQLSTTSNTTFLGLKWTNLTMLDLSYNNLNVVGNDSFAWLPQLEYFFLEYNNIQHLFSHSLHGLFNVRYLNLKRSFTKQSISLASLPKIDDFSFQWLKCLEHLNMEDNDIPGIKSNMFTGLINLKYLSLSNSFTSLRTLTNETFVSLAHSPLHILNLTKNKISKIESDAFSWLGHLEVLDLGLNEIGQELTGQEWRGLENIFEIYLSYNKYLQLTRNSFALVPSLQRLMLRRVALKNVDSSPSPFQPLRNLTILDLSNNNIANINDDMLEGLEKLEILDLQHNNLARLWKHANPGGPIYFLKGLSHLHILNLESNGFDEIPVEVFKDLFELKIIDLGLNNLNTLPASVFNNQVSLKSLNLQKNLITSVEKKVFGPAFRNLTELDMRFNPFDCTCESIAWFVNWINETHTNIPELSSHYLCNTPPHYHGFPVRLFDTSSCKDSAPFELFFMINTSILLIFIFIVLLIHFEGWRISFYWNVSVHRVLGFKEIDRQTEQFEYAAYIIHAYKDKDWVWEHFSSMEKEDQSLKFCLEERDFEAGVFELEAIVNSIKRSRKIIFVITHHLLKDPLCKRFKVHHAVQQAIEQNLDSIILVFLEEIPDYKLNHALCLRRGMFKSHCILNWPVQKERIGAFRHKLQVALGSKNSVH

On to `O=C(NNC(=O)c1csc(-c2ccc(Cl)cc2Cl)n1)c1ccccn1`, for which the inhibition entry (in data set [1]; in the data set with RAW264.7 [4]; in data set [6]) was “inactive” each time. Besides, the Activity entry in the data set on HeLa [2] is “Dose-dependent effect”; in the data set with HeLa [5] it was 29.1%; with HMEC it was “Non-Toxic”; with HeLa [15], 37.8%; in the data set on HeLa [20], 54.7%; in the data set on HeLa [21], 13.8%. The Activity in the data set with HeLa [22] worked out at 67%. In addition, the inhibition result (in data set [3]; in the data set on RAW264.7 [7]; in the data set with RAW264.7 [8]; in data set [11]; in [12]; on TLR2/TLR6 (Homo sapiens)) was “Active” throughout. In addition, the IC50 in data set [9] turned out to be 0.08 µM; in [13] it was 0.77 µM; in data set [14], 0.079 µM; at Protein kinase C (PKC) [17], 0.37 µM; at Protein kinase C (PKC) [19], 0.59 µM. The GI50 with HeLa [10] worked out at 1.35 µM. Moreover, the inhibition entry in data set [16] and in data set [18] was “Dose-dependent effect” in each case.
